In experiment [1] the target is Prostaglandin G/H synthase 1 (Homo sapiens) (UniProt P23219). As to the kind of experiment: Inhibition of COX-1 in human immunoassay. Further details: concentration or dose not given beside the values.
Experiment [2] deals with T1, Prostaglandin G/H synthase 2 (Homo sapiens) (UniProt P35354).
T1 sequence (whole entry): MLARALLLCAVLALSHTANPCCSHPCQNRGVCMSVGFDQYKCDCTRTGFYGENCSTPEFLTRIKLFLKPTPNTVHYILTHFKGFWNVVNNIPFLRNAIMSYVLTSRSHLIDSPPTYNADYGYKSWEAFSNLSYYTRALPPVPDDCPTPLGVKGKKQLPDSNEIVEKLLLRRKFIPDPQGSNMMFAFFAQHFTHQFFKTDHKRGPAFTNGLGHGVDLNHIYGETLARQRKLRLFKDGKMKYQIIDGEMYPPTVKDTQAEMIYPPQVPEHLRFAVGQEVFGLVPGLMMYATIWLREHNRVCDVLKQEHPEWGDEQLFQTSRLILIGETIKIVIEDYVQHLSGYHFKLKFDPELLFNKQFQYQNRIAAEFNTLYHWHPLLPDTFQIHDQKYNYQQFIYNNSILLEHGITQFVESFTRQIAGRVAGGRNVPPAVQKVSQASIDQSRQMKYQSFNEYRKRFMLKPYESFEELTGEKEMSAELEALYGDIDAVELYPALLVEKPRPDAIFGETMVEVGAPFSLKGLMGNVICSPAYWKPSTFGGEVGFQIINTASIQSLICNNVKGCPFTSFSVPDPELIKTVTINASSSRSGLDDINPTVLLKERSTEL
In words: Inhibition of COX-2 in human immunoassay. Further details: concentration or dose not given beside the values. Put shortly: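 Human COX-2 enzyme immunoassay kit, run per the manufacturer's instructions. Each compound was tested at a single concentration of 1 µM, and the read-out was percent inhibition of enzyme activity.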

Structures are written as SMILES.

Prostaglandin G/H synthase 1 (Homo sapiens), sequence (P23219 whole entry): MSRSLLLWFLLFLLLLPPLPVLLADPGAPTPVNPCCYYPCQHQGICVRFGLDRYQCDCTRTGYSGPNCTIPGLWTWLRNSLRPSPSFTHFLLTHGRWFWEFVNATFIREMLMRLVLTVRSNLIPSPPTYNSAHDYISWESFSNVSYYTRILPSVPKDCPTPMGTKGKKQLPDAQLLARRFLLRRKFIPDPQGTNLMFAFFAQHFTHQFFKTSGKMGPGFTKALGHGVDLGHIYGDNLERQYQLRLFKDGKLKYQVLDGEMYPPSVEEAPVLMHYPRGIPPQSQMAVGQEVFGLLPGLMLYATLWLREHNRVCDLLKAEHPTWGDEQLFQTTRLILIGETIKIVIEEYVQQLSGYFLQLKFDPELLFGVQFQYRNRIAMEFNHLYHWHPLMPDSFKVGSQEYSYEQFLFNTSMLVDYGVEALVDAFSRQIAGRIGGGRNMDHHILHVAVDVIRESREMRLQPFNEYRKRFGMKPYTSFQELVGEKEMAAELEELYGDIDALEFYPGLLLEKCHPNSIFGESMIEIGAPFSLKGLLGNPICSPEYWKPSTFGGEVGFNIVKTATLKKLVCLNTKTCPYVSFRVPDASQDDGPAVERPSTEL

For `NS(=O)(=O)c1ccc(CCNS(=O)(=O)c2ccccc2[N+](=O)[O-])cc1`, the Enzyme inhibition came out at 61% in experiment [1] and 22% in experiment [2].

With `CS(=O)(=O)c1cc(Nc2ccc(Br)cc2)ncn1`, the figures for the Enzyme inhibition in experiment [1] and in experiment [2] were 14% and 60%, respectively.

As to `NS(=O)(=O)c1ccc(NC2=CC(=O)C(=O)c3ccccc32)cc1`, the Enzyme inhibition in experiment [1] is 14%; in experiment [2], 27%.

Regarding `NS(=O)(=O)c1ccc(Cl)c(C(=O)Nc2cccc([N+](=O)[O-])c2)c1`, the Enzyme inhibition in experiment [1] amounted to 23%; in experiment [2], 57%.

As for `NS(=O)(=O)c1ccc(NCc2cnc3ccccc3n2)cc1`, the figures for the Enzyme inhibition in experiment [1] and in experiment [2] were 11% and 54%, respectively.

`NS(=O)(=O)c1ccc(CCNC(=O)c2ccccc2Br)cc1`: the Enzyme inhibition in experiment [1] was 46%; in experiment [2] it was 10%.

Take `Cc1onc(-c2ccccc2)c1C(=O)Nc1ccc(S(N)(=O)=O)cc1`: the values for the Enzyme inhibition in experiment [1] and in experiment [2] were 23% and 48%, respectively.

`NS(=O)(=O)c1ccc(CCNS(=O)(=O)c2ccc(Cl)cc2Cl)cc1`: the Enzyme inhibition worked out at 23% in experiment [1] and 30% in experiment [2].

Take `NS(=O)(=O)c1ccc(N/C=C/C(=O)c2ccncc2)cc1`: the Enzyme inhibition came to 11% in experiment [1] and 42% in experiment [2].

In the case of `NS(=O)(=O)c1ccc(NC(=S)NC(=O)c2ccc(Cl)cc2Cl)cc1`, the results for the Enzyme inhibition in experiment [1] and in experiment [2] were 8% and 22%, respectively.

Turning to `NS(=O)(=O)c1ccc(Nc2nc(-c3ccccc3)cs2)cc1`, the figures for the Enzyme inhibition in experiment [1] and in experiment [2] were 61% and 29%, respectively.

With `C/C(=N\Nc1ccc(S(N)(=O)=O)cc1)c1ccccn1`, the Enzyme inhibition was 38% in experiment [1] and 39% in experiment [2].

For the origin of these results see ChEMBL document CHEMBL1142660, “Optimization and validation of a docking-scoring protocol; application to virtual screening for COX-2 inhibitors” (J Med Chem, 2005).
